{"data": "Assay results of several laboratories", "CYP3A4": "Cytochrome P450 3A4 (CYP3A4, Homo sapiens, UniProt P08684)", "CYP1A2": "Cytochrome P450 1A2 (CYP1A2, Homo sapiens, UniProt P05177)", "note": "Compare with care: the assays were run in different laboratories."}
{"SMILES": "NCCc1ccccn1", "tested on": "CYP3A4", "assay": "thermal stability", "endpoint": "ΔTm", "result": "-0.1 °C"}
{"SMILES": "O=C1NC(=O)/C(=C\\c2ccc3ccccc3c2)S1", "tested on": "BHK-21", "assay": "cell growth or viability, MTT", "endpoint": "CC50", "result": "> 100 µM"}
{"SMILES": "COC(=O)C1CCN(C(=O)c2ccc(NCc3cnc4nc(N)nc(N)c4n3)cc2)CC1", "tested on": "CYP1A2", "assay": "enzyme activity, inhibitor, luciferase", "conditions": "10 µM", "endpoint": "inhibition", "result": "-8.49%"}
{"SMILES": "O=c1[nH]cnc2c1nnn2-c1cccc(Cl)c1", "tested on": "BHK-21", "assay": "cell growth or viability, MTT", "endpoint": "CC50", "result": "> 1000 µM"}
{"SMILES": "Cc1cc(C)nc(Nc2ncc(C(=O)NCCc3c(C)[nH]c4ccccc34)cn2)c1", "system": "C57BL/6 mouse, plasma", "conditions": "intraperitoneal, 22 mg/kg", "endpoint": "Cmax", "result": "1150 ng/mL"}
{"SMILES": "CCC[C@@](N)(CO)CCc1ccc(OCCCCCC(C)C)cc1", "tested on": "CYP1A2", "assay": "enzyme activity, inhibitor", "endpoint": "IC50", "result": "> 50 µM"}
{"SMILES": "CCCCCCCC(=O)N[C@@H](CCCCN)C(=O)N[C@@H](CCCCN)C(=O)N[C@@H](C)C(=O)N[C@@H](CC(C)C)C(=O)N[C@@H](CCCCN)C(=O)N[C@@H](CC(C)C)C(=O)N[C@@H](C)C(=O)N[C@@H](CCCCN)C(=O)N[C@@H](CCCCN)C(=O)N1CCC[C@H]1C(=O)N[C@@H](CC(C)C)C(=O)N[C@@H](CCCCN)C(=O)N[C@@H](CC(C)C)C(=O)N[C@@H](CC(C)C)C(=O)N[C@@H](CCCCN)C(N)=O", "system": "female CD-1 mouse, blood", "conditions": "intravenous, 10 mg/kg, single dose", "endpoint": "Cmax", "result": "6950 ng/mL"}
{"SMILES": "CN[C@H](CC(C)C)C(=O)N[C@H]1C(=O)N[C@@H](CC(N)=O)C(=O)N[C@H]2C(=O)NC3C(=O)N[C@H](C(=O)N[C@H](C(=O)NCCC[N+](C)(C)C)c4cc(O)cc(O)c4-c4cc3ccc4O)[C@H](O)c3ccc(c(Cl)c3)Oc3cc2cc(c3OC2OC(CO)C(O)[C@H](O)[C@@H]2O[C@H]2CC(C)(NCc3ccc(-c4ccc(Cl)cc4)cc3)[C@H](O)[C@H](C)O2)Oc2ccc(cc2Cl)[C@H]1O (stereo partly shown)", "system": "mouse, plasma", "conditions": "intravenous, 50 mg/kg", "endpoint": "Cmax", "result": "58900 ng/mL"}
{"SMILES": "O=C(O)C(F)(F)C(F)(F)C(F)(F)C(F)(F)C(F)(F)C(F)(F)C(F)(F)F", "tested on": "Solute carrier organic anion transporter family member 1B1 (SLCO1B1, Homo sapiens, UniProt Q9Y6L6)", "assay": "transporter uptake, substrate", "system": "CHO", "conditions": "1 min, pH 7.4", "endpoint": "Km", "result": "52.6 µM"}
{"SMILES": "Cc1ccccc1/C=C1/SC(=O)NC1=O", "tested on": "BHK-21", "assay": "cell growth or viability, MTT", "endpoint": "CC50", "result": "> 100 µM"}
{"SMILES": "CCc1cc(/C(C)=N/OCc2ccc(C3CCCCC3)c(C(F)(F)F)c2)ccc1CN1CC(C(=O)O)C1", "tested on": "CYP3A4", "assay": "enzyme activity, inhibitor", "system": "human, liver microsomes", "conditions": "200 µM, 20 min, midazolam probe", "endpoint": "inhibition", "result": "11.5%"}
{"SMILES": "N[C@@H](Cc1ccccc1)C(=O)N1CCC(C(=O)N[C@H](C(=O)O)c2ccccc2)CC1", "tested on": "BHK-21", "assay": "cell growth or viability, MTT", "endpoint": "CC50", "result": "> 100 µM"}
{"SMILES": "COC(=O)C1CCN(C(=O)c2ccc(N(C)Cc3cnc4nc(N)nc(N)c4n3)cc2)CC1", "tested on": "CYP3A4", "assay": "enzyme activity, inhibitor, luciferase", "conditions": "10 µM", "endpoint": "inhibition", "result": "-17.4%"}
